In ChEMBL document CHEMBL5724801, “EUbOPEN Chemogenomics Library - Multiplex” (2024):
Several values for one entry are separate records, joined by “and”; a condition that tells them apart may be missing. Identical values can stand only once.

Columns and labels:
[1] = test system: Fibroblast; test: Multiplex assay against human fibroblast; type: toxicity, cell-based
Outline: (§1)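 Live cells carried four stains from seeding: Hoechst33342, BioTracker Green Microtubule Cytoskeleton Dye, MitoTracker Red and Annexin V Alexa Fluor 680. They were imaged on a CQ1 microscope at 37°C and 5% CO2 after compound addition. Using CellPathfinder machine-learning gating, cells were split into Hoechst high-intensity objects or normal cells, normal cells into healthy, pyknosed or fragmented nuclei, and pyknosed cells into mitotic or apoptotic; tubulin, mitochondrial-mass and membrane-permeability phenotypes are per cents of healthy-nucleus cells.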

[2] = test system: HEK-293T; test: Multiplex assay against HEK293T; type: toxicity, cell-based; settings: human; outline: as §1
[3] = 12 h, 1 µM, compound concentration 1 uM
[4] = 12 h, 10 µM, compound concentration 10 uM
[5] = 24 h, 1 µM, compound concentration 1 uM
[6] = 24 h, 10 µM, compound concentration 10 uM
[7] = 48 h, 1 µM, compound concentration 1 uM
[8] = 48 h, 10 µM, compound concentration 10 uM

SMILES: COc1ccc(CC(=O)NC(N/C(=N/C#N)Nc2cccc3ncccc23)C(C)(C)C)cc1OC (stereo unspecified)
- Population Fragmented Nuclei (%) [1, 3]: 9.24% and 8.25%
- Population Healthy Nuclei (%) [1, 3]: 64.67% and 81.55%
- Population Hoechst High Intensity Objects (%) [1, 3]: 0%
- Population Membrane Permeable-Phenotype (%) [1, 3]: 1.68% and 2.98%
- Population Mitochondria Different-Phenotype (%) [1, 3]: 8.4% and 6.55%
- Population Mitotic Cells (%) [1, 3]: 95.83% and 85.71%
- Population Normal (%) [1, 3]: 100%
- Population Pyknosed Nuclei (%) [1, 3]: 26.09% and 10.19%
- Population Tubulin-Different-Phenotype (%) [1, 3]: 12.61% and 16.67%
- Total Cell Count [1, 3]: 184 and 206
- Population Apoptotic (%) [1, 4]: 10.96% and 24.49%
- Population Fragmented Nuclei (%) [1, 4]: 7.46% and 8.67%
- Population Healthy Nuclei (%) [1, 4]: 56.22% and 63.01%
- Population Hoechst High Intensity Objects (%) [1, 4]: 0%
- Population Membrane Permeable-Phenotype (%) [1, 4]: 9.73% and 2.75%
- Population Mitochondria Different-Phenotype (%) [1, 4]: 7.96% and 16.51%
- Population Mitotic Cells (%) [1, 4]: 89.04% and 75.51%
- Population Normal (%) [1, 4]: 100%
- Population Pyknosed Nuclei (%) [1, 4]: 36.32% and 28.32%
- Population Tubulin-Different-Phenotype (%) [1, 4]: 26.55% and 38.53%
- Total Cell Count [1, 4]: 201 and 173
- Population Fragmented Nuclei (%) [1, 5]: 11.21% and 6.25%
- Population Healthy Nuclei (%) [1, 5]: 68.16% and 81.25%
- Population Hoechst High Intensity Objects (%) [1, 5]: 0%
- Population Membrane Permeable-Phenotype (%) [1, 5]: 3.95% and 0%
- Population Mitochondria Different-Phenotype (%) [1, 5]: 10.53% and 7.1%
- Population Mitotic Cells (%) [1, 5]: 95.65% and 76.92%
- Population Normal (%) [1, 5]: 100%
- Population Pyknosed Nuclei (%) [1, 5]: 20.63% and 12.5%
- Population Tubulin-Different-Phenotype (%) [1, 5]: 19.08% and 13.02%
- Total Cell Count [1, 5]: 223 and 208
- Population Fragmented Nuclei (%) [1, 6]: 5.12% and 8.43%
- Population Healthy Nuclei (%) [1, 6]: 64.65% and 75.3%
- Population Hoechst High Intensity Objects (%) [1, 6]: 0%
- Population Membrane Permeable-Phenotype (%) [1, 6]: 7.19% and 2.4%
- Population Mitochondria Different-Phenotype (%) [1, 6]: 10.07% and 8%
- Population Mitotic Cells (%) [1, 6]: 92.31% and 70.37%
- Population Normal (%) [1, 6]: 100%
- Population Pyknosed Nuclei (%) [1, 6]: 30.23% and 16.27%
- Population Tubulin-Different-Phenotype (%) [1, 6]: 33.09% and 40.8%
- Total Cell Count [1, 6]: 215 and 166
- Population Apoptotic (%) [1, 7]: 0% and 18.75%
- Population Fragmented Nuclei (%) [1, 7]: 7.56% and 7.18%
- Population Healthy Nuclei (%) [1, 7]: 85.29% and 85.17%
- Population Hoechst High Intensity Objects (%) [1, 7]: 0%
- Population Membrane Permeable-Phenotype (%) [1, 7]: 0.99% and 1.12%
- Population Mitochondria Different-Phenotype (%) [1, 7]: 11.82% and 3.37%
- Population Mitotic Cells (%) [1, 7]: 100% and 81.25%
- Population Normal (%) [1, 7]: 100%
- Population Pyknosed Nuclei (%) [1, 7]: 7.14% and 7.66%
- Population Tubulin-Different-Phenotype (%) [1, 7]: 5.42% and 14.04%
- Total Cell Count [1, 7]: 238 and 209
- Population Apoptotic (%) [1, 8]: 27.78% and 30.77%
- Population Fragmented Nuclei (%) [1, 8]: 8.23% and 15.18%
- Population Healthy Nuclei (%) [1, 8]: 83.98% and 78.01%
- Population Hoechst High Intensity Objects (%) [1, 8]: 0%
- Population Mitochondria Different-Phenotype (%) [1, 8]: 12.89% and 4.03%
- Population Mitotic Cells (%) [1, 8]: 72.22% and 69.23%
- Population Normal (%) [1, 8]: 100%
- Population Pyknosed Nuclei (%) [1, 8]: 7.79% and 6.81%
- Population Tubulin-Different-Phenotype (%) [1, 8]: 17.01% and 47.65%
- Total Cell Count [1, 8]: 231 and 191
- Population Apoptotic (%) [2, 3]: 11.97% and 9.68%
- Population Fragmented Nuclei (%) [2, 3]: 1.67% and 3.75%
- Population Hoechst High Intensity Objects (%) [2, 3]: 0%
- Population Membrane Permeable-Phenotype (%) [2, 3]: 0.47% and 3.33%
- Population Mitochondria Different-Phenotype (%) [2, 3]: 42.45% and 26.67%
- Population Mitotic Cells (%) [2, 3]: 88.03% and 90.32%
- Population Normal (%) [2, 3]: 100%
- Population Pyknosed Nuclei (%) [2, 3]: 39.44% and 77.5%
- Total Cell Count [2, 3]: 360 and 160
- Population Apoptotic (%) [2, 4]: 8.97% and 14.85%
- Population Fragmented Nuclei (%) [2, 4]: 3.73% and 3.91%
- Population Healthy Nuclei (%) [2, 4]: 51.24% and 17.19%
- Population Hoechst High Intensity Objects (%) [2, 4]: 0.31% and 0%
- Population Membrane Permeable-Phenotype (%) [2, 4]: 0.61% and 9.09%
- Population Mitochondria Different-Phenotype (%) [2, 4]: 26.67% and 22.73%
- Population Mitotic Cells (%) [2, 4]: 91.03% and 85.15%
- Population Normal (%) [2, 4]: 99.69% and 100%
- Population Pyknosed Nuclei (%) [2, 4]: 45.03% and 78.91%
- Total Cell Count [2, 4]: 323 and 128
- Population Apoptotic (%) [2, 5]: 11.48% and 16.07%
- Population Fragmented Nuclei (%) [2, 5]: 1.83% and 3.87%
- Population Healthy Nuclei (%) [2, 5]: 75.87% and 34.25%
- Population Hoechst High Intensity Objects (%) [2, 5]: 0.36% and 0%
- Population Membrane Permeable-Phenotype (%) [2, 5]: 1.45% and 0%
- Population Mitochondria Different-Phenotype (%) [2, 5]: 14.46% and 11.29%
- Population Mitotic Cells (%) [2, 5]: 88.52% and 83.93%
- Population Normal (%) [2, 5]: 99.64% and 100%
- Population Pyknosed Nuclei (%) [2, 5]: 22.3% and 61.88%
- Population Tubulin-Different-Phenotype (%) [2, 5]: 13.49% and 12.9%
